Bioassay records deposited in PubChem BioAssay by several laboratories.
Mcl1 Noxa PPI: Mcl-1/Noxa interaction inhibition. 220,000 tested, 1.5% active. AID 1022. inhibition, % at 21.7 µM. TR-FRET Mcl-1/Noxa peptide binding, 2 h. Q07820;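 active = compounds that cut the protein-peptide binding signal by more than 50% relative to plate controls in a single-dose test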;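 also: His-tagged Mcl-1 with rhodamine Noxa BH3 peptide and terbium anti-His antibody; 0% = Mcl-1 plus Noxa peptide wells and 100% = peptide-only wells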
EBV gp42 inh: inhibitors of Epstein-Barr virus glycoprotein 42 | Fluorescence polarization binding assay, mP read-out | inhibition, % (tested at 21.74 µM) | 220,000 tested, 0.42% active | AID 1085; in the data active = inhibition above about 50%
Target sequence (Q1HVG2 whole entry, looked up): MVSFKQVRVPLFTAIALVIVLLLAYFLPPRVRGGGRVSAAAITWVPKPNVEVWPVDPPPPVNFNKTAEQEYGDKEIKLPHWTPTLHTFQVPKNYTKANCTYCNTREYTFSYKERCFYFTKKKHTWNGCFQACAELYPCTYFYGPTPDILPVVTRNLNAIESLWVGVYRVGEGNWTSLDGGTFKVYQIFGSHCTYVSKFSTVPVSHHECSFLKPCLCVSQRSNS
RBBP9 inh: human RBBP9 hydrolase inhibition; recombinant RBBP9, FP-Rh probe fluorescence polarization; 220,000 tested, 0.2% active; O75884; inhibition, % at 7.94 µM;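 active = inhibition above the campaign mean of all tested compounds plus 3 SD, cut at about 14% in these data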;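 also: plate controls were DMSO wells with RBBP9 for no effect and wells lacking RBBP9 protein for full effect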
Target sequence (O75884 whole entry, looked up): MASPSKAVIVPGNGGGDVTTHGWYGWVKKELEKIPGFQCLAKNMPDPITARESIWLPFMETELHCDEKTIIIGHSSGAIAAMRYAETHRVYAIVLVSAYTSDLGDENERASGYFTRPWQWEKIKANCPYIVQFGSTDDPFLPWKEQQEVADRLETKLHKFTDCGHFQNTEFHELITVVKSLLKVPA
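Measured by – fluorescence polarization · Test system – RBBP9 protein · Input – 2.5 µM RBBP9 dispensing solution, before mixing · Measure – percent inhibition from mP, scaled between DMSO and no-protein wells · Benchmarks – DMSO-treated enzyme wells and wells lacking RBBP9 · Times – preincubation 30 min plus labeling 45 min at 25 °C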
Mcl1-Bid inh: disrupts binding of human Mcl-1 to Bid peptide. Q07820. TR-FRET Mcl-1/Bid-Dy647 peptide binding, 1536-well. inhibition, % at 21.7 µM. 220,000 tested, 0.97% active. AID 1021;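 active = compounds that cut the binding signal by more than half at the single screening dose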;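 also: His-tagged Mcl-1 with europium anti-His antibody binding Bid BH3 peptide; 0% = Mcl-1 plus peptide wells and 100% = peptide-only wells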
MCL1 BIM primary: inhibitors of human MCL1 binding to BIM-BH3 peptide; Q07820; GST-MCL1 / FITC-Bim-BH3 fluorescence polarization; inhibition, % at 10.9 µM; 320,000 tested, 0.68% active;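 active = inhibition above the mean inhibition of all tested compounds plus 3 SD, set per campaign, cut at about 40% in these data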;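 also: 0% = DMSO wells and 100% = unlabeled Bim-BH3 peptide control; higher means more loss of mP so more displacement of Bim peptide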
Bim-Mcl-1: human Bim-Mcl-1 interaction inhibition; Q07820; Bead-based flow cytometry, Bim peptide-Mcl-1 binding; inhibition, % at 10 µM; 190,000 tested, 0.1% active; in the data active = inhibition above about 40%;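 also: 0% = no compound tracer wells and 100% = peptide blocker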
BCLXL inh confirm: Bcl-xL (human) inhibition, MCL1 counter-screen confirmation. shares compounds with MCL1 BIM primary. GST-Bcl-xL / FITC-Bim BH3 peptide FP binding. inhibition, % at 10.9 µM. 1,700 tested, 54% active. AID 2166;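 active = inhibition above a cutoff equal to the mean inhibition of all tested compounds plus 3 SD, cut at about 30% in these data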;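 also: 0% = DMSO wells and 100% = unlabeled Bim BH3 control peptide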
Target sequence (Q07817 whole entry, looked up): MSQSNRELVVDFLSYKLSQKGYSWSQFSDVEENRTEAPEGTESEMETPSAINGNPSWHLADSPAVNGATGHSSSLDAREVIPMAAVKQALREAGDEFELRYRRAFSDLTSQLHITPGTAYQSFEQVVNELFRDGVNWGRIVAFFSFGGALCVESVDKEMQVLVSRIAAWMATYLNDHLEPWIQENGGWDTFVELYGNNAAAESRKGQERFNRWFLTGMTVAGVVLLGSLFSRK
MCL1 BIM confirm: MCL1-BIM-BH3 interaction inhibition, confirmation; shares compounds with MCL1 BIM primary; GST-MCL1 / FITC-Bim-BH3 fluorescence polarization; inhibition, % at 10.9 µM; 1,700 tested, 61% active;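 active = inhibition above the average of all tested compounds plus 3 SD, cut at about 40% in these data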;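 also: 0% = DMSO wells and 100% = unlabeled Bim-BH3 control peptide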
An asterisk follows results filed as active. Hits are enriched below; roughly 2.2% of the tested compounds scored in any of these assays.

CC(C)C(=O)NNS(=O)(=O)c1ccccc1 was read as Mcl1 Noxa PPI 3, EBV gp42 inh 10, RBBP9 inh -6, Mcl1-Bid inh -16, MCL1 BIM primary 9 and Bim-Mcl-1 0.
CCN1CCc2c(sc(N)c2C(N)=O)C1 was read as Mcl1 Noxa PPI 14, EBV gp42 inh 8, RBBP9 inh -6, Mcl1-Bid inh -145, MCL1 BIM primary 64*, Bim-Mcl-1 12, BCLXL inh confirm 30 and MCL1 BIM confirm 34.
C=CCNC(=S)NNC(=O)c1ccccc1 was read as Mcl1 Noxa PPI 3, EBV gp42 inh -3, RBBP9 inh -11, Mcl1-Bid inh -41, MCL1 BIM primary 9 and Bim-Mcl-1 0.
`COc1ccc(C)cc1S(=O)(=O)n1c([N+](=O)[O-])cnc1C` gave MCL1 BIM primary 4.
CCOc1ccc(C2OC34CCCCC3C(C#N)(C#N)C2(C#N)C(=N)O4)cc1OC (configuration not stated) was read as Mcl1 Noxa PPI 12, EBV gp42 inh 0, RBBP9 inh -3, Mcl1-Bid inh -33, MCL1 BIM primary 167*, Bim-Mcl-1 -1, BCLXL inh confirm 107* and MCL1 BIM confirm 133*.
`CC(=O)n1c(C=Nc2ccc(Cl)cc2)c(O)c2ccccc21` gave Mcl1 Noxa PPI -16, EBV gp42 inh 125*, RBBP9 inh 3, Mcl1-Bid inh -38, MCL1 BIM primary 59*, BCLXL inh confirm 154* and MCL1 BIM confirm 185*.
`CN1CC=C2C(C#N)=C(N)C(C#N)(C#N)C(CCc3ccccc3)C2C1` (configuration not stated) gave Mcl1 Noxa PPI 1, EBV gp42 inh 29, RBBP9 inh 2, Mcl1-Bid inh -42, MCL1 BIM primary 82*, Bim-Mcl-1 0, BCLXL inh confirm 43* and MCL1 BIM confirm 65*.
Screening NS(=O)(=O)c1ccc(Nc2nc(-c3ccc(F)cc3)cs2)cc1 returned Mcl1 Noxa PPI 11, EBV gp42 inh 10, RBBP9 inh -7, Mcl1-Bid inh -29, MCL1 BIM primary 4 and Bim-Mcl-1 -2.
For COc1ccccc1N1C(=NC(=O)COc2ccccc2)SC2CS(=O)(=O)CC21 (configuration not stated) the results were MCL1 BIM primary -1.
`CCc1ccccc1NC(=S)N(CCOC)C(C)c1ccco1` (configuration not stated) gave Mcl1 Noxa PPI 4, EBV gp42 inh -10, RBBP9 inh -4, Mcl1-Bid inh -133 and MCL1 BIM primary 4.
For CCN(CC)c1ccc2c(c1)CCCN2 the results were Mcl1 Noxa PPI 69*, EBV gp42 inh -20, RBBP9 inh -3, Mcl1-Bid inh -55, MCL1 BIM primary 128*, Bim-Mcl-1 14, BCLXL inh confirm 28 and MCL1 BIM confirm 19.
Screening CCN(CC)c1ccc2cc(-c3nc4ccccc4[nH]3)c(=O)oc2c1 returned Mcl1 Noxa PPI 26, EBV gp42 inh 45, RBBP9 inh -2, Mcl1-Bid inh 96*, MCL1 BIM primary 76*, Bim-Mcl-1 3, BCLXL inh confirm 89* and MCL1 BIM confirm 105*.
N#Cc1c(-c2ccco2)cc(-c2ccccn2)nc1N was read as Mcl1 Noxa PPI 66*, EBV gp42 inh -4, RBBP9 inh -4, Mcl1-Bid inh -19, MCL1 BIM primary 43*, Bim-Mcl-1 3, BCLXL inh confirm 14 and MCL1 BIM confirm 15.
For Cc1ccccc1-c1nc(Cc2ccccc2)no1 the results were Mcl1 Noxa PPI 5, EBV gp42 inh -4, RBBP9 inh -7, Mcl1-Bid inh -11, MCL1 BIM primary 44*, Bim-Mcl-1 4, BCLXL inh confirm 3 and MCL1 BIM confirm -4.
Screening COc1ccc2nc(-n3c(O)c(C4=c5ccccc5=NC4=O)[nH]c3=S)sc2c1 returned Mcl1 Noxa PPI 92*, EBV gp42 inh 115*, RBBP9 inh -1, Mcl1-Bid inh 99*, MCL1 BIM primary 68*, Bim-Mcl-1 -9, BCLXL inh confirm 33* and MCL1 BIM confirm 92*.
Screening CCOc1ccc2nc(NC(=O)c3ccccn3)sc2c1 returned Mcl1 Noxa PPI -87, EBV gp42 inh -6, RBBP9 inh 0, Mcl1-Bid inh -117, MCL1 BIM primary 56*, BCLXL inh confirm -2 and MCL1 BIM confirm -4.
For Cc1cc(C(N)=O)nn1-c1c(Cl)cc(Cl)cc1Cl the results were Mcl1 Noxa PPI -4, EBV gp42 inh 1, RBBP9 inh 3, Mcl1-Bid inh -22 and MCL1 BIM primary -3.
C=CCNC(=O)NC(=O)CN1C(=O)NC(c2ccccc2)(c2ccccc2)C1=O was read as MCL1 BIM primary -1.
`O=C(O)C(c1ccccc1)N1C(=O)/C(=C\c2ccc(O)c(O)c2)SC1=S` (configuration not stated) gave MCL1 BIM primary 70*, BCLXL inh confirm 63* and MCL1 BIM confirm 88*.
Screening COc1cccc(C(=O)/C=C/Nc2cccc(O)c2)c1 returned Mcl1 Noxa PPI 18, EBV gp42 inh -14, RBBP9 inh 2, Mcl1-Bid inh -63, MCL1 BIM primary 94*, Bim-Mcl-1 0, BCLXL inh confirm 17 and MCL1 BIM confirm 22.
O=C(CC1Nc2ccccc2NC1=O)c1ccccc1 (configuration not stated) was read as Mcl1 Noxa PPI -3, EBV gp42 inh 0, RBBP9 inh -3, Mcl1-Bid inh -103, MCL1 BIM primary 46*, Bim-Mcl-1 -8, BCLXL inh confirm -11 and MCL1 BIM confirm -21.
Screening CCOC(=O)c1c(-c2ccccc2)c(C(C)=O)c(=O)n(C)c1C returned Mcl1 Noxa PPI 10, EBV gp42 inh -4, Mcl1-Bid inh -19, MCL1 BIM primary 3 and Bim-Mcl-1 0.
CN(C)c1ccc(N2C(=O)CSC2=S)cc1 was read as Mcl1 Noxa PPI 1, EBV gp42 inh -11, RBBP9 inh 4, Mcl1-Bid inh -7, MCL1 BIM primary 46*, Bim-Mcl-1 1, BCLXL inh confirm 14 and MCL1 BIM confirm 13.
For N#Cc1c2ccc(OCC(=O)NCc3ccco3)cc2n2ccccc12 the results were MCL1 BIM primary 7.
Screening O=C(OCc1nnc(-c2ccccc2)o1)c1cc(S(=O)(=O)N2CCOCC2)ccc1F returned MCL1 BIM primary -7.
Screening CCN(Cc1ccc(OC)c(F)c1)C(C)C(=O)Nc1ccc(S(=O)(=O)N2CCCC2)cc1 (configuration not stated) returned MCL1 BIM primary -11.
For O=C(OCCN1C(=O)c2cccc3c(N4CCOCC4)ccc(c23)C1=O)c1cccc(Cl)c1 the results were Mcl1 Noxa PPI -161, EBV gp42 inh 152*, RBBP9 inh 9, Mcl1-Bid inh -13, MCL1 BIM primary 66*, Bim-Mcl-1 0, BCLXL inh confirm 3 and MCL1 BIM confirm -19.
`O=C1CN(C(=O)NCCC(=O)NC2CCCCC2)c2ccccc2N1` gave MCL1 BIM primary 69*, BCLXL inh confirm 3 and MCL1 BIM confirm -8.
Screening Cc1ccc(NC(=O)Cc2nnc(SCC(=O)NC3CCCC3)n2C)c(C)c1 returned MCL1 BIM primary -1.
For COc1ccc(Cl)cc1NC(=S)NC(=O)c1ccco1 the results were MCL1 BIM primary 3.
